In ChEMBL document CHEMBL4033612, “The Bibenzyl Canniprene Inhibits the Production of Pro-Inflammatory Eicosanoids and Selectively Accumulates in Some Cannabis sativa Strains” (J Nat Prod, 2017):
Active and inactive are the calls of the source. The rule behind the calls is not given here.

What was measured:
[1] = biological target: T1, Prostaglandin E synthase (Homo sapiens) (UniProt O14684); assay: Inhibition of mPGES-1 in interleukin-1 beta-stimulated human A549 cells microsomal membranes up to 10 uM assessed as reduction in conversion of PGH2 to PGE2 pre-incubated for 15 mins followed by PGH2 substrate addition measured after 1 min by RP-HPLC method; format: cell-based
T1 sequence (whole entry): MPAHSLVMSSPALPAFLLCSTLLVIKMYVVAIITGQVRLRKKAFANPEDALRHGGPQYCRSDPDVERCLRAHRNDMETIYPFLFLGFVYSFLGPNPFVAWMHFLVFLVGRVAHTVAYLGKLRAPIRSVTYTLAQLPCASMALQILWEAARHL
Procedure, shortened: (§1)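 A549 cells treated with 1 ng/mL IL-1β for 48 h, sonicated, and microsomes isolated at 174000g. Membranes were diluted in 0.1 M potassium phosphate pH 7.4 with 2.5 mM glutathione and given compound or vehicle for 15 min at 4 °C. PGH2 was added and the reaction ran 1 min at 4 °C, then was stopped with FeCl2/citric acid containing 11β-PGE2 internal standard. PGE2 was taken by SPE and measured by RP-HPLC. IC50 by linear interpolation.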

[2] = biological target: T2, Polyunsaturated fatty acid 5-lipoxygenase (Homo sapiens, UniProt P09917); assay: (§2) Inhibition of human recombinant 5-lipoxygenase expressed in Escherichia coli MV1190 pre-incubated for 10 mins before arachidonic acid substrate addition and measured after 10 mins by RP-HPLC method
T2 sequence (P09917 whole entry): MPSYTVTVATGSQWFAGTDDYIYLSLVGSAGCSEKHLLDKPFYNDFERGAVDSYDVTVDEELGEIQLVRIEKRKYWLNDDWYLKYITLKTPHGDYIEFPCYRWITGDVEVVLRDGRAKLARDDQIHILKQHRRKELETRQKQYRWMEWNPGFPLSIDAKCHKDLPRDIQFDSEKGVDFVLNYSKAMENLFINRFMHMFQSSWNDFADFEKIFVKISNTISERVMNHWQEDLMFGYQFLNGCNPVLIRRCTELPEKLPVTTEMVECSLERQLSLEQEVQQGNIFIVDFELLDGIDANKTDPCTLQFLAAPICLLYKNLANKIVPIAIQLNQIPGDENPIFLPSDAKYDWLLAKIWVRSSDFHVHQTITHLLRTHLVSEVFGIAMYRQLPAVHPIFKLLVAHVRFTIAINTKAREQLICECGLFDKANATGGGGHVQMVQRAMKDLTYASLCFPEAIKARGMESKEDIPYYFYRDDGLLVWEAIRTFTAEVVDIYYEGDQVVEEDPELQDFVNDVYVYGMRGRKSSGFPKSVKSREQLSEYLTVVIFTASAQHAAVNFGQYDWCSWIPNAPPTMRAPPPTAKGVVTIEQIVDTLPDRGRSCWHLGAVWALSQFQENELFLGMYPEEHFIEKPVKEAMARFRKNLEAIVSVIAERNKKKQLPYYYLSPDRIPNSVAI
Procedure, shortened: (§3)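 5-LO expressed at 27 °C in transformed E. coli, lysed, sonicated, spun at 40000g; supernatant partially purified on ATP-agarose and used at once. Enzyme diluted in ice-cold PBS with 1 mM EDTA and 1 mM ATP, preincubated with compound 10 min at 4 °C, warmed 30 s at 37 °C. Reaction started with 2 mM CaCl2 plus 20 μM AA, 10 min at 37 °C, stopped with methanol. Products analysed by RP-HPLC. IC50 by linear interpolation around 50% activity.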

Prostaglandin E synthase = biological target: T3, Prostaglandin E synthase (Homo sapiens, UniProt O14684); assay: (§4) Inhibition of mPGES-1 in interleukin-1 beta-stimulated human A549 cells microsomal membranes assessed as reduction in conversion of PGH2 to PGE2 pre-incubated for 15 mins followed by PGH2 substrate addition measured after 1 min by RP-HPLC method; format: cell-based; procedure, shortened: as §1
T3 sequence (O14684 whole entry): T1 sequence (whole entry)

[3] = biological target: T1, Prostaglandin E synthase (Homo sapiens); assay: as §4; format: cell-based; procedure, shortened: as §1
[4] = biological target: T4, Polyunsaturated fatty acid 5-lipoxygenase (Homo sapiens) (UniProt P09917); assay: as §2; procedure, shortened: as §3
T4 sequence (whole entry): T2 sequence (P09917 whole entry)

[5] = biological target: T4, Polyunsaturated fatty acid 5-lipoxygenase (Homo sapiens); assay: Inhibition of human recombinant 5-lipoxygenase expressed in Escherichia coli MV1190 up to 10 uM pre-incubated for 10 mins before arachidonic acid substrate addition and measured after 10 mins by RP-HPLC method; procedure, shortened: as §3

inhibition [1]	IC50 [2] [nM]	IC50 (Prostaglandin E synthase) [nM]	inhibition [3]	inhibition [4]	inhibition [5]	Structure (SMILES)
inactive	9300	–	–	–	–	COc1cc(O)c2c(c1)CCC21C=CC(=O)CC1 (stereo not given)
–	1300	1800	–	–	–	COc1cc(-c2cc(=O)c3c(O)c(C/C=C(\C)CCC=C(C)C)c(O)cc3o2)ccc1O
–	400	10000	Dose-dependent effect	Dose-dependent effect	–	COc1cc(O)cc(CCc2ccc(OC)c(O)c2CC=C(C)C)c1
inactive	–	–	–	–	inactive	COc1cc(O)c2c(c1)CCC21CCC(O)CC1 (stereo not given)
